The species named for test [1] is Mus musculus. As to the kind of experiment: In vitro antiviral activity against herpes simplex virus type 1 (strain E-377) grown in mouse fibroblasts cells, clone L-929, expressed as virus ration (VR). In kind it is functional, Fibroblast.
Test [2] is filed under the species Rattus norvegicus. As to the kind of experiment: Percent inhibition of oncogenic transformation of HL-23 virus infected rat kidney cells (NRK 153C17) at 0.5 uM. In kind it is functional. In short, it runs like this: (§1)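 NRK 153 C1 7 rat kidney cells infected with HL-23 virus in the presence of compound at 0–4 μM. Foci were stained with Giemsa and counted per dish on day 5. % inhibition was derived from focus counts relative to the untreated dish.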

The species entered for test [3] is Rattus norvegicus. The experiment in a line: Inhibition of oncogenic transformation was assayed by infecting normal rat kidney cells (NRK 153C17) with HL-23 virus and counting the %control cell number on day 3 at a concentration of 0 uM. In kind it is functional. The essentials:
(§2)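 Normal rat kidney cells (NRK 153 C1 7) infected with HL-23 virus, a C-type virus isolated from human acute myelogenous leukemia cells, and exposed to compound at 0–4 μM. Cell number determined on day 3 and expressed as % of control.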

Test [4] is filed under the species Rattus norvegicus. As to the kind of experiment: Inhibition of oncogenic transformation expressed as %control cell number on day 3 in HL-23 virus infected rat kidney cells (NRK 153C17) at 0.25 uM. In kind it is functional. The essentials: as §2
For test [5], the species on record is Rattus norvegicus. As to the kind of experiment: Inhibition of oncogenic transformation expressed as number of foci on day 5 in HL-23 virus infected rat kidney cells (NRK 153C17) at 2 uM. Type of test: functional. The essentials:
as §1

For test [6], the species on record is Rattus norvegicus. As to the kind of experiment: Inhibition of oncogenic transformation expressed as %control cell number on day 3 in HL-23 virus infected rat kidney cells (NRK 153C17) at 1 uM. In kind it is functional. In short, it runs like this:
as §2

Test [7] is filed under the species Rattus norvegicus. As to the kind of experiment: Inhibition of oncogenic transformation expressed as number of foci on day 5 in HL-23 virus infected rat kidney cells (NRK 153C17) at 0 uM. Type of test: functional. The essentials:
as §1

The species named for test [8] is Mus musculus. As to the kind of experiment: Effect in mouse infected with herpes simplex virus type-1; observed effects diminished with time. In kind it is functional, organism-based.
The species entered for test [9] is Rattus norvegicus. As to the kind of experiment: Inhibition of oncogenic transformation expressed as number of foci on day 5 in HL-23 virus infected rat kidney cells (NRK 153C17) at 1 uM. In kind it is functional. The essentials:
as §1

The species entered for test [10] is Rattus norvegicus. The experiment in a line: Percent inhibition of oncogenic transformation of HL-23 virus infected rat kidney cells (NRK 153C17) at 1 uM. In kind it is functional. The essentials:
as §1

The species named for test [11] is Rattus norvegicus. As to the kind of experiment: Percent inhibition of oncogenic transformation of HL-23 virus infected rat kidney cells (NRK 153C17) at 0 uM. Type of test: functional. In short, it runs like this:
as §1

Test [12] is filed under the species Mus musculus. As to the kind of experiment: Minimum Inhibitory concentration of the drug required for 50% inhibition of herpes simplex virus type 1 (strain E-377) -induced cytopathogenic effects in infected cell cultures. Type of test: functional.
The species entered for test [13] is Rattus norvegicus. As to the kind of experiment: Inhibition of oncogenic transformation expressed as number of foci on day 5 in HL-23 virus infected rat kidney cells (NRK 153C17) at 4 uM. In kind it is functional. The essentials:
as §1

Test [14] is filed under the species Rattus norvegicus. As to the kind of experiment: Percent inhibition of oncogenic transformation of HL-23 virus infected rat kidney cells (NRK 153C17) at 0.25 uM. Type of test: functional. In short, it runs like this: as §1
Test [15] is filed under the species Mus musculus. The experiment in a line: In vitro antiviral activity against herpes simplex virus type 1 (strain E-377) grown in mouse fibroblasts cells, clone L-929, expressed as virus rating (VR). Type of test: functional, Fibroblast.
Test [16] is filed under the species Rattus norvegicus. The experiment in a line: Inhibition of oncogenic transformation expressed as number of foci on day 5 in HL-23 virus infected rat kidney cells (NRK 153C17) at 0.25 uM. In kind it is functional. In short, it runs like this:
as §1

The species entered for test [17] is Rattus norvegicus. The experiment in a line: Inhibition of oncogenic transformation expressed as number of foci on day 5 in HL-23 virus infected rat kidney cells (NRK 153C17) at 0.5 uM. In kind it is functional. The essentials: as §1
Test [18] is filed under the species Rattus norvegicus. As to the kind of experiment: Percent inhibition of oncogenic transformation of HL-23 virus infected rat kidney cells (NRK 153C17) at 2 uM. Type of test: functional. The essentials:
as §1

The species entered for test [19] is Rattus norvegicus. The experiment in a line: Inhibition of oncogenic transformation expressed as %control cell number on day 3 in HL-23 virus infected rat kidney cells (NRK 153C17) at 4 uM. In kind it is functional. The essentials:
as §2

The species named for test [20] is Mus musculus. As to the kind of experiment: Minimum Inhibitory concentration of the drug required for 50% inhibition of vaccinia virus (strain Lederle chorioallantoic) -induced cytopathogenic effects in infected cell cultures. In kind it is functional.
The species named for test [21] is Rattus norvegicus. As to the kind of experiment: Inhibition of oncogenic transformation expressed as %control cell number on day 3 in HL-23 virus infected rat kidney cells (NRK 153C17) at 0.5 uM. In kind it is functional. The essentials:
as §2

For test [22], the species on record is Rattus norvegicus. As to the kind of experiment: Percent inhibition of oncogenic transformation of HL-23 virus infected rat kidney cells (NRK 153C17) at 4 uM. In kind it is functional. The essentials:
as §1

Test [23] is filed under the species Rattus norvegicus. The experiment in a line: Inhibition of oncogenic transformation expressed as %control cell number on day 3 in HL-23 virus infected rat kidney cells (NRK 153C17) at 2 uM. Type of test: functional. In short, it runs like this: as §2
Test [24] is filed under the species Mus musculus. The experiment in a line: Effect in mouse infected with vaccinia virus; observed effects seen. In kind it is functional, organism-based.
For test [25], the species on record is Mus musculus. As to the kind of experiment: In vitro antiviral activity against vaccinia virus (strain Lederle chorioallantoic) grown in mouse fibroblasts cells, clone L-929, expressed as VR. Type of test: functional, Fibroblast.
The species named for test [26] is Mus musculus. As to the kind of experiment: Effect in mouse infected with herpes simplex virus type-1; observed effects seen. Type of test: functional, organism-based.
For test [27], the species on record is Mus musculus. As to the kind of experiment: Minimum Inhibitory concentration of the drug required for 50% inhibition vaccinia virus (strain Lederle chorioallantoic)-induced cytopathogenic effects in infected cell cultures. In kind it is functional.

Molecules are shown by their SMILES. Converted amounts (≈) assume the structure as drawn. The source made the active and inactive calls. The rule behind the calls is not given here.

`Nc1nccc2c1ncn2[C@@H]1O[C@H](CO)[C@@H](O)[C@H]1O`: the Virus rating in test [1] turned out to be 0.5.
As for `Nc1nccc2c1ncn2[C@@H]1C[C@H](CO)[C@@H](O)[C@H]1O` [3-DEAZAARISTEROMYCIN A], the inhibition at 0.5 µM in [2] worked out at 44%. Also, the Control cell number in test [3] came to 100%; in [4], 100%; in test [6], 81%; in test [19], 53%; in [21] it was 96%; in [23], 71%. Besides, the “No. of foci per dish” value in test [5] amounted to 9; in test [7], 115; in [9], 28; in test [13] it was 1; in test [16] it was 64; in [17], 65. Moreover, the Activity result is reported as “+ to +/-” in [8] and “observed effects seen” in test [24]. The molecule further displayed an inhibition at 1 µM in test [10] of 76%. The same molecule displayed an Inhibition in test [11] of 0%. In addition, the results for the MIC in test [12] and in test [20] were 238 µg/mL (≈ 901 µM) and 1.9 µg/mL (≈ 7.19 µM), respectively. In [14], the inhibition at 0.25 µM is 44%. For the same molecule, the Virus rating in test [15] is recorded as 1.1; in [25] it was 2.8. In [18], this molecule gave an inhibition at 2 µM of 92%. For the same molecule, 4 µM produced 99% inhibition in [22].
For `Nc1ncnc2c1ncn2[C@@H]1O[C@H](CO)[C@@H](O)[C@@H]1O` [VIDARABINE], the MIC came out at 2.1 µg/mL (≈ 7.86 µM) in test [12] and 19.2 µg/mL (≈ 71.8 µM) in test [27]. Further, the Virus rating in test [15] stood at 3.2; in test [25], 1.2. The result in [26] and in [24] was Active.

Source of the values: ChEMBL document CHEMBL1122162, “Carbocyclic analogue of 3-deazaadenosine: a novel antiviral agent using S-adenosylhomocysteine hydrolase as a pharmacological target” (1982).
